Data: ChEMBL document CHEMBL1157729, “Structure-activity relationship and mechanism of action studies of manzamine analogues for the control of neuroinflammation and cerebral infections” (J Med Chem, 2010)
pIC50: −log10 of the molar value. Values after ≈ are worked out from the molar mass of the structure shown.

Columns and labels:
Plasmodium falciparum [1] = assay: Antiplasmodial activity against chloroquine-sensitive Plasmodium falciparum D6 after 72 hrs by LDH assay; assay type: functional, organism-based
Candida albicans = assay: Antifungal activity against Candida albicans ATCC 90028; assay type: functional, organism-based
Method in brief: (§1)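 Broth microdilution per modified CLSI method; samples serially diluted in 20% DMSO/saline, tested in duplicate; inocula set by OD630 of suspensions in incubation broth; growth read at 630 nm before and after incubation; amphotericin B drug control.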

Cryptococcus neoformans = assay: Antifungal activity against Cryptococcus neoformans ATCC 90113; assay type: functional, organism-based; method in brief: as §1
[2] = test system: Mycobacterium intracellulare; assay: Antimycobacterial activity against Mycobacterium intracellular ATCC 23068; assay type: functional, organism-based
Method in brief: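 Modified Franzblau method; samples serially diluted in 20% DMSO/saline, tested in duplicate; inoculum set by OD630; fluorescence read at 544ex/590em before and after incubation; ciprofloxacin drug control.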

Vero [3] = assay: Cytotoxicity against african green monkey Vero cells up to 4.6 ug/mL after 48 hrs by neutral red assay; assay type: cell-based; settings: chlorocebus sabaeus
Method in brief: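 Vero cells were seeded at 25,000 cells/well and incubated for 24 h, then exposed to serially diluted samples for 48 h. Viable cells were counted by Neutral Red assay, with doxorubicin as positive control. IC50 was taken from dose-response curves.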

[4] = test system: Mycobacterium tuberculosis; assay: Antimycobacterial activity against Mycobacterium tuberculosis H37Rv; assay type: functional, organism-based
Plasmodium falciparum [5] = assay: Antiplasmodial activity against chloroquine-resistant Plasmodium falciparum W2 after 72 hrs by LDH assay; assay type: functional, organism-based
Vero [6] = assay: Cytotoxicity against african green monkey Vero cells after 48 hrs by neutral red assay; assay type: cell-based; settings: chlorocebus sabaeus
Method in brief: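 Vero cells seeded at 25,000/well and grown 24 h, then exposed to serially diluted samples for 48 h. Viable cells measured by neutral red assay, with doxorubicin as positive control. IC50 taken from dose-response curves.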

[7] = Antineuroinflammatory activity in LPS-stimulated rat neonatal microglia assessed as inhibition of PMA-induced TXB2 production preincubated 15 mins prior to PMA challenge measured after 70 mins; assay type: functional, cell-based
[8] = Antineuroinflammatory activity in LPS-stimulated rat neonatal microglia assessed as drug level causing 50% PMA-induced LDH release preincubated 15 mins prior to PMA challenge measured after 70 mins; assay type: functional
Method in brief: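 Neonatal rat microglia (2 × 10^5/well) primed with E. coli LPS 0.3 ng/mL for 17 h at 35.9 °C, washed with HBSS, given compound (0.01–10 μM) or DMSO 15 min, then PMA 1 μM; LDH read spectrophotometrically after 70 min; LDH50 relative to Triton X-100 (0.1%) release; duplicates.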

[9] = Antineuroinflammatory activity in LPS-stimulated rat neonatal microglia assessed as inhibition of PMA-induced superoxide anion production preincubated 15 mins prior to PMA challenge measured after 70 mins; assay type: functional, cell-based
[10] = Plasmodium falciparum, D6, 72 h, read-out: IC50
[11] = Plasmodium falciparum, W2, 72 h, read-out: IC50

SMILES | IC50 (Plasmodium falciparum [1]) | IC50 (Candida albicans) | IC50 (Cryptococcus neoformans) | IC50 [2] | Activity (Vero [3]) | MIC [4] | IC50 (Plasmodium falciparum [5]) | IC50 (Plasmodium falciparum [1]; [10]) | IC50 (Vero [6]) | IC50 (Plasmodium falciparum [5]; [11]) | pIC50 [7] | Activity [8] | pIC50 [9]
COc1cccc(/C=C2/CCN3[C@@H](CCC2=O)C[C@]24CN5CCCC/C=C\CC[C@](O)(C=C(c6nccc7c6[nH]c6c(O)cccc67)[C@@H]2CC5)[C@H]34)c1 | Not Active | > 20 µg/mL | > 20 µg/mL | > 20 µg/mL | Non-toxic | > 64 µg/mL | Not Active | – | – | – | – | – | –
O=C1CC[C@H]2C[C@]34CN5CCCC/C=C\CC[C@](O)(C=C(c6nccc7c6[nH]c6c(O)cccc67)[C@@H]3CC5)[C@@H]4N2CC/C1=C/c1ccc(Br)cc1 | Not Active | > 20 µg/mL | > 20 µg/mL | > 20 µg/mL | Non-toxic | > 64 µg/mL | Not Active | – | – | – | – | – | –
[O-][N+]12CCCC/C=C\CC[C@]3(O)C=C(c4nccc5c4[nH]c4ccccc45)[C@H](CC1)[C@]1(C[C@@H]4/C=C\CCCC[N@+]4([O-])[C@H]13)C2 | – | > 20 µg/mL | > 20 µg/mL | 10 µg/mL (≈ 17.2 µM) | Non-toxic | – | – | – | – | – | – | – | –
CC(=O)Oc1cccc2c1[nH]c1c(C3=C[C@@]4(O)CC/C=C\CCCCN5CC[C@@H]3[C@]3(C[C@@H]6/C=C\CCCCN6[C@H]34)C5)nccc12 [8-ACETOXYMANZAMINE A] | – | – | – | – | – | – | – | 0.029 µg/mL (≈ 0.0478 µM) | 670 µg/mL (≈ 1100 µM) | – | – | – | –
O=[N+]([O-])c1cccc2c1[nH]c1c(C3=C[C@@]4(O)CC/C=C\CCCCN5CC[C@@H]3[C@]3(C[C@@H]6/C=C\CCCCN6[C@H]34)C5)nccc12 [8-NITROMANZAMINE A] | – | > 20 µg/mL | 4 µg/mL (≈ 6.74 µM) | 0.25 µg/mL (≈ 0.421 µM) | Non-toxic | – | – | 0.31 µg/mL (≈ 0.522 µM) | – | 0.41 µg/mL (≈ 0.691 µM) | – | – | –
CC(C)CCn1c2ccccc2c2ccnc(C3=C[C@@]4(O)CC/C=C\CCCCN5CC[C@@H]3[C@]3(C[C@@H]6/C=C\CCCCN6[C@H]34)C5)c21 [9-N-ISOPENTYLMANZAMINE A] | – | > 20 µg/mL | > 20 µg/mL | 6.5 µg/mL (≈ 10.5 µM) | Non-toxic | 128 µg/mL (≈ 207 µM) | – | 2.3 µg/mL (≈ 3.72 µM) | – | 3.8 µg/mL (≈ 6.14 µM) | 5.49 | >10 µM | 5.49
Cn1c2ccccc2c2ccnc(C3=C[C@@]4(O)CC/C=C\CCCCN5CC[C@@H]3[C@]3(C[C@@H]6/C=C\CCCCN6[C@H]34)C5)c21 [9-N-METHYLMANZAMINE A] | – | > 20 µg/mL | > 20 µg/mL | > 20 µg/mL | Non-toxic | > 64 µg/mL | – | 1.9 µg/mL (≈ 3.38 µM) | – | 1 µg/mL (≈ 1.78 µM) | < 5.00 | >10 µM | < 5.00
O[C@]12C=C(c3nccc4c3[nH]c3ccccc34)[C@@H]3CCN(CCCC/C=C\CC1)C[C@@]31C[C@@H]3CCCCCCN3[C@H]12 [32,33-DIHYDROMANZAMINE A] | – | 9.5 µg/mL (≈ 17.2 µM) | 1.5 µg/mL (≈ 2.72 µM) | 0.6 µg/mL (≈ 1.09 µM) | – | 66 µg/mL (≈ 120 µM) | – | – | – | 1.8 µg/mL (≈ 3.27 µM) | – | – | –
C[C@@H]1[C@H](O)[C@@H](C)/C=C/C=C/C=C/C=C/C=C/C=C/C=C/[C@H](O[C@@H]2O[C@H](C)[C@@H](O)[C@H](N)[C@@H]2O)C[C@@H]2O[C@](O)(C[C@@H](O)C[C@@H](O)[C@H](O)CC[C@@H](O)C[C@@H](O)CC(=O)O[C@H]1C)C[C@H](O)[C@H]2C(=O)O [AMPHOTERICIN B] | – | 0.2 µg/mL (≈ 0.216 µM) | – | – | – | – | – | – | – | – | – | – | –
C1=C(c2nccc3c2[nH]c2ccccc23)[C@@H]2CCN3CCCC/C=C\C/C=C/1[C@@H]1N4CCCC/C=C\[C@H]4C[C@@]12C3 [DEHYDROMANZAMINE A] | – | 9.5 µg/mL (≈ 17.9 µM) | 4.5 µg/mL (≈ 8.48 µM) | 0.4 µg/mL (≈ 0.754 µM) | – | 46 µg/mL (≈ 86.7 µM) | – | 0.12 µg/mL (≈ 0.226 µM) | – | 2.2 µg/mL (≈ 4.14 µM) | – | – | –
O=CC1=C[C@@]2(O)CC/C=C\CCCCN3CC[C@@H]1[C@]1(C[C@@H]4/C=C\CCCCN4[C@H]12)C3 [IRCINAL] | – | – | – | – | – | – | – | – | – | – | 6.48 | 4.6 µM | < 5.00
O=C1CCCN2[C@@H](CC1)C[C@]13CN4CCCC/C=C\CC[C@](O)(C=C(c5nccc6c5[nH]c5c(O)cccc56)C1CC4)[C@H]23 (stereo partly drawn) [MANZAMINE F] | – | 15 µg/mL (≈ 25.8 µM) | – | – | – | – | – | – | – | – | – | – | –
CO[C@H]1/C=C/O[C@@]2(C)Oc3c(C)c(O)c4c(O)c(c(/C=N/N5CCN(C)CC5)c(O)c4c3C2=O)NC(=O)/C(C)=C\C=C\[C@H](C)[C@H](O)[C@@H](C)[C@@H](O)[C@@H](C)[C@H](OC(C)=O)[C@@H]1C [RIFAMPIN] | – | – | – | – | – | 0.09 µg/mL (≈ 0.109 µM) | – | – | – | – | – | – | –
